OXTR agonist: human OXTR agonists, primary screen, fluorescence, CHO-OTR cells, Fluo-8 calcium; Oxytocin receptor (Homo sapiens), P30559; Fluo-8 calcium fluorescence; normalized: DMSO 0%, oxytocin 100%; activation, % at 3 µM; 320,000 tested, 0.32% active; AID 2435, 2010;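 active = activation above the mean of all tested compounds plus 3 SD, cutoff set per screening run, cut at about 20% in these data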;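 also: peak over basal fluorescence ratio from a 100 s FLIPR kinetic read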
TAAR1 ag: human TAAR1 agonists, primary screen, Fluo-8 calcium fluorescence, CHO RD-HGA16 cells. 360,000 tested, 0.99% active. activation, % at 3 µM. AID 624467, 2012. vehicle wells 0%, saturating PEA agonist 100%;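 active = activation above the mean activation of all test compounds in the run plus 3 SD, cut at about 38% in these data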
Target sequence (Q96RJ0 whole entry, looked up): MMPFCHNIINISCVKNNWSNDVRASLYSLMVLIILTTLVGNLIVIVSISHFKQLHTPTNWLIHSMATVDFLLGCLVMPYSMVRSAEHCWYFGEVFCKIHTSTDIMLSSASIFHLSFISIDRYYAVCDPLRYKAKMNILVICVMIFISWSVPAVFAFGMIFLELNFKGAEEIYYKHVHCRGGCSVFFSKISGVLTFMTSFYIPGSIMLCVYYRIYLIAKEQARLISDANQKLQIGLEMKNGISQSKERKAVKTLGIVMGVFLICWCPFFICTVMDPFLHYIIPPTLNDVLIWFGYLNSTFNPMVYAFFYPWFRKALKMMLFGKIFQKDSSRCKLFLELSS
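System: CHO-derived RD-HGA16 cells with stable Gα16 and human TAAR1. Times: 17-24 h plating, Fluo-8 75 min 37 °C, 30 min RT. Measured by: calcium-sensitive Fluo-8 signal, excitation 470-495, emission 515-575 nm. Read-out basis: % activation relative to PEA EC100 response. Control set: DMSO and PEA EC100. Repeats: no replicates (n 1).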
TAAR1 antagonist: human TAAR1 antagonists, primary screen, Fluo-8 calcium fluorescence, CHO RD-HGA16 cells; antagonist; Trace amine-associated receptor 1 (Homo sapiens), Q96RJ0; AID 624466, 2012; inhibition, % at 3 µM; 360,000 tested, 1.5% active;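 active = inhibition above a per-plate cutoff, the mean inhibition of test compounds on that plate plus 3 SD, cut at about 49% in these data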;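 also: 0% = DMSO plus EC80 beta-PEA response and 100% = DMSO alone without agonist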
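System: RD-HGA16 CHO cells with stable hTAAR1 and Gα16 | Probe or stimulus: EC80 β-phenethylamine stimulus | Dosing: 3 µM, single point | Times: Dye loading 75 min at 37 °C, then 30 min room temperature | Measured by: Fluo-8 calcium-sensitive fluorescence | Read-out basis: % inhibition of agonist calcium response | Replicates: n of 1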
OXTR potentiator: human OXTR potentiators, primary screen, fluorescence, CHO-OTR cells, Fluo-8 calcium. Oxytocin receptor (Homo sapiens), P30559. Fluo-8 calcium fluorescence, potentiator mode; 0% = oxytocin EC15, 100% = EC100. activation, % at 3 µM. 320,000 tested, 0.061% active;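 active = activation above that plate's cutoff, the mean activation of tested compounds plus 3 SD, cut at about 6.6% in these data, passing the limit was not always enough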;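 also: 100% uses oxytocin at 75 nM as the full agonist control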
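Dosing: Single dose, 3.0 µM nominal final compound concentration | Material: Human OTR in CHO cells | Technique: Kinetic Fluo-8 calcium fluorescence | Benchmarks: EC15 oxytocin alone as 0%, 75 nM oxytocin as 100% | Probe or stimulus: Oxytocin at about EC15, sub-maximal agonist stimulus | Incubation: Compound 6 min at room temperature before oxytocin, 100 s read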
V1aR counter: agonists of human V1a receptor, primary screen, counter-screen for OXTR agonist project, fluorescence, CHO-V1R cells; Vasopressin V1a receptor (Homo sapiens), P37288; Fluo-8 calcium fluorescence, agonist mode; 0% DMSO, 100% 3 nM vasopressin; activation, % at 3 µM; 320,000 tested, 0.25% active; AID 2797, 2010;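 active = activation above the mean activation of all tested compounds plus 3 SD, per screening run, cut at about 20% in these data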;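 also: signal is peak over basal fluorescence ratio across a 100 second FLIPR read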
Target sequence (P37288 whole entry, looked up): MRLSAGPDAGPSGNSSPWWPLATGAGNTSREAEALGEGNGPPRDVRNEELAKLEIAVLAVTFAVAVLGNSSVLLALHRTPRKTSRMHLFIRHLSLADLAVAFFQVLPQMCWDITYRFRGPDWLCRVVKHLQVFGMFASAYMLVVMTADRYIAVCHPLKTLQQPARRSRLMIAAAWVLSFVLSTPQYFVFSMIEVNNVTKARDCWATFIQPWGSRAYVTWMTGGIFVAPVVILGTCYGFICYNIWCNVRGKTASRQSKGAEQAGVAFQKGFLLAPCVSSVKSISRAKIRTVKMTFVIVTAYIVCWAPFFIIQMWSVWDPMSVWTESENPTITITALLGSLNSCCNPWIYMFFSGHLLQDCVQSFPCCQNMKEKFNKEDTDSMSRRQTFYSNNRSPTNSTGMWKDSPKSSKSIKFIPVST
TAAR1 ag conf: human TAAR1 agonists, retest of hits, confirmation, Fluo-8 calcium fluorescence, CHO RD-HGA16 cells; 2,400 tested, 82% active; AID 651783, 2012; scaled: DMSO 0%, maximal phenethylamine 100%; shares compounds with TAAR1 ag; activation, % at 3 µM;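 active = activation above a cutoff set at the run's mean compound activation plus 3 SD, cut at about 39% in these data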
Ga16 nonsel ag: nonselective calcium mobilization agonists, CHO-Ga16 cells, counter-screen for hTAAR1 agonist project, cell-based, fluorescence, CHO-Ga16 parental line. shares compounds with TAAR1 ag. Fluo-8 calcium fluorescence; normalized to maximal ATP response, DMSO zero. activation, % at 3 µM. 2,400 tested, 50% active. AID 651787, 2012;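 active = activation above the run cutoff, the mean activation over all tested wells plus 3 SD, cut at about 12% in these data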;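 also: 0% = DMSO wells and 100% = maximal ATP response on the peak over basal ratio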
TAAR1 desensitize: TAAR1 desensitization by agonist hits, confirmation, counter-screen for TAAR1 agonist project, cell-based, fluorescence, tachyphylaxis; shares compounds with TAAR1 ag; CHO RD-HGA16 hTAAR1, Fluo-8 calcium, beta-PEA response inhibition; inhibition, % at 3 µM; 2,400 tested, 46% active; AID 651951, 2012;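 active = inhibition above the run cutoff, the mean inhibition of all test compounds plus 3 SD, cut at about 49% in these data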;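 also: beta-PEA stimulus applied at its EC80; loss of beta-PEA calcium signal after compound pretreatment read as receptor desensitization; 0% = DMSO with beta-PEA at EC80 and 100% = DMSO alone without agonist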
Ga16 nonsel ant: inhibition of ATP-evoked calcium response in CHO-Ga16 cells, counter-screen for TAAR1 agonist project, cell-based, fluorescence | shares compounds with TAAR1 ag | CHO-Ga16 ATP-induced calcium, Fluo-8 fluorescence | inhibition, % at 3 µM | 2,400 tested, 39% active | AID 651952, 2012;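 active = inhibition above the plate's mean compound inhibition plus 3 SD, computed per plate, cut at about 22% in these data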;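 also: 0% = EC80 ATP with DMSO and 100% = DMSO wells without ATP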
The depositor's hits bear a star; . = no result given. Rows were chosen to be rich in hits. Some 2.3% of all compounds tested hit in one or more screens of this group.

SMILES	OXTR agonist	TAAR1 ag	TAAR1 antagonist	OXTR potentiator	V1aR counter	TAAR1 ag conf	Ga16 nonsel ag	TAAR1 desensitize	Ga16 nonsel ant
CCCCn1c(CNC(=O)Cc2ccccc2)nc2ccccc21	-1.8	-1.4	-30.6	-9.9	-0.7	.	.	.	.
O=C1/C(=C/c2cccs2)Cc2ccccc21	-1.7	-2.1	-8.5	4.6	-1.2	.	.	.	.
O=C(CN1Cc2ccccc2C1=O)Nc1ccc2c(c1)OCCO2	0.6	0.8	-25.2	-3.5	0.8	.	.	.	.
CSc1ncnc2c1ncn2CCCNCCc1ccccn1	.	69.3*	-3.8	.	.	82.4*	4.0	18.8	3.5
Cc1nccn1CC(=O)N/N=C/c1ccccc1O	1.6	59.4*	-14.6	-1.4	-0.6	63.5*	3.1	11.7	1.5
CC(C)CNC(=O)C1(C)CCCCCN1C(=O)c1csnn1 (stereo not given)	.	1.6	-6.8	.	.	.	.	.	.
CC(=O)c1c(COC(=O)c2ccncc2)nc2ccccc2[n+]1[O-]	-0.1	6.4	-20.0	-13.0	0.9	.	.	.	.
COc1ccccc1Nc1nc(N)nc(CN2CCc3ccccc3C2)n1	-1.6	43.5*	-7.7	-10.8	0.1	54.4*	1.3	-2.9	6.4
CC1(C)CCC(=O)N2CC[C@H]3C[C@H](OC(=O)Nc4ccccc4)C[C@@H]1[C@H]32	4.0	58.3*	10.3	-2.6	4.5	52.0*	5.1	16.2	10.5
COc1cc(C2/C(=C(\O)c3ccc4c(c3)CC(C)O4)C(=O)C(=O)N2CCCn2ccnc2)cc(OC)c1OC (stereo not given)	0.5	1.4	-21.9	1.8	0.5	.	.	.	.
COC(=O)[C@@H](Cc1ccccc1)NC(=O)NCCc1ccc(OC)c(OC)c1	0.1	4.9	-15.9	-3.9	0.9	.	.	.	.
COc1ccc(NC(=O)c2cc(-c3cc(Cl)ccc3O)n[nH]2)c(OC)c1	0.4	0.3	-9.2	-16.1	4.0	.	.	.	.
CCc1ccc(NC(=O)C2CCN(S(=O)(=O)c3c(C)noc3C)CC2)cc1	-0.7	-0.5	-13.4	-1.1	3.0	.	.	.	.
Nc1nc(CN2CCCCCC2)nc(Nc2ccccc2)n1	-0.1	5.8	-16.5	-11.0	-0.7	.	.	.	.
CCNC(=O)COc1ccc(F)cc1C(=O)c1cnn(-c2ccccc2)c1	1.4	0.3	2.6	-8.7	3.1	.	.	.	.
O=C1C(C=NCc2ccccn2)=C(O)c2ccccc21	-0.5	5.2	-12.9	5.2	0.7	.	.	.	.
COc1ccc(-n2nc(C(=O)NCC(=O)N3CCOCC3)c3ccccc3c2=O)cc1Cl	-0.1	8.2	14.1	-7.3	2.5	.	.	.	.
CCC(=O)c1ccc(OCC(=O)N(C)CC(=O)Nc2cccc(F)c2)cc1	0.7	6.9	4.2	-2.9	1.9	.	.	.	.
COc1cc(/C=C2\SC(=Nc3ccccc3)N(Cc3ccco3)C2=O)ccc1OC(C)C(=O)O (stereo not given)	-1.9	4.2	-15.1	3.2	0.5	.	.	.	.
Cc1ccc(S(=O)(=O)C2(C(=O)NCCc3ccccc3)CC2)cc1	3.6	50.1*	1.7	-8.0	-0.3	82.4*	0.1	34.6	4.9
CCCCCOc1ccc(Br)cc1/C(C)=N/NC1=NCCN1	3.6	61.9*	29.9	-9.5	5.2	62.5*	11.8*	31.6	15.7
Nc1nc(CN2CCc3ccccc3C2)nc(Nc2ccccc2)n1	-1.3	59.2*	19.2	3.7	1.8	85.0*	0.9	47.0	10.4
COc1ccc(COCC(O)CN2CC(C)OC(C)C2)cc1OC (stereo not given)	-0.1	0.4	-11.6	-8.0	0.2	.	.	.	.
CC(OC(=O)c1ccc(S(=O)(=O)NCc2ccco2)cc1)C(=O)Nc1ccccc1 (stereo not given)	2.9	4.5	6.4	-7.5	2.7	.	.	.	.
COC(=O)[C@H](CCSC)NC(=O)NCCc1ccccc1F	-0.7	46.6*	-1.1	-4.3	-0.5	53.2*	0.9	25.9	7.7
SMILES	OXTR agonist	TAAR1 ag	TAAR1 antagonist	OXTR potentiator	V1aR counter	TAAR1 ag conf	Ga16 nonsel ag	TAAR1 desensitize	Ga16 nonsel ant
CCCCCCCCCCn1c2c(c(=N)c3c1CCC3)CCC2	1.1	47.1*	34.2	-20.8	1.0	52.5*	23.2*	41.2	36.7*
Cc1cc(N(C)C)nc(Nc2ccccc2)n1	-0.2	92.0*	87.3*	-1.9	0.0	107.8*	0.9	99.1*	1.0
O=c1c(Cl)c(Cl)cnn1Cc1nnc(-c2ccccc2Br)o1	.	122.2*	103.5*	.	.	141.3*	110.5*	106.3*	99.4*
Cc1ccc(NC(=O)CCCC(=O)OC(C)C(=O)c2ccccc2)cc1 (stereo not given)	-1.5	-3.3	13.3	-15.6	1.4	.	.	.	.
O=C1/C(=C\c2ccc(Br)o2)Cc2ccccc21	-2.1	50.4*	31.8	-0.1	-1.7	6.8	9.5	-11.8	-1.4
CCc1ccc(N(C(=O)CNC(=O)c2ccco2)C(C(=O)NCC2CCCO2)c2ccccc2)cc1 (stereo not given)	-0.3	8.2	9.3	-2.0	0.6	.	.	.	.
O=S(=O)(NN=C(c1ccccc1)c1ccccc1)c1ccccc1	.	-1.6	-23.7	.	.	.	.	.	.
O=C(c1cc(-c2ccc(O)cc2)on1)N1CCc2ccccc2C1	7.4	71.5*	33.0	-8.7	6.8	91.1*	17.2*	67.1*	10.5
